Assay outcomes as filed in PubChem.
CTSL1 counter-1: blocks F. hepatica cathepsin L1 in PFM18AAP counter-screen | inhibition, % at 5.96 µM | 300,000 compounds, 0.49% hits | recombinant F. hepatica cathepsin L1, Z-Leu-Arg-MCA fluorescence;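 active = inhibition above the mean of all tested compounds plus 3 SD, set per screening campaign, cut at about 17% in these data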
PfM18AAP inh-1: blocks P. falciparum M18 aspartyl aminopeptidase | inhibition, % at 7.35 µM | 290,000 compounds, 1.2% hits | recombinant PfM18AAP, H-Glu-NHMec fluorogenic cleavage;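 active = inhibition above the campaign mean inhibition over all tested compounds plus 3 SD, cut at about 28% in these data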
IMP-1 inh: blocks Pseudomonas aeruginosa IMP-1 metallo-beta-lactamase | 290,000 compounds, 0.45% hits | purified IMP-1, nitrocefin hydrolysis, epi-absorbance fluorescence | inhibition, % at 5.6 µM;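 active = inhibition above the mean plus 3 SD of all compounds in the same screening run, cut at about 4.5% in these data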
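System – purified recombinant IMP-1 beta-lactamase · Input – IMP-1 dispensed at 0.2 nM · Timing – 15 min preincubation plus 25 min reaction at 25 °C · Signal – Epi-absorbance fluorescence, 480 nm excitation, 530 nm emission · Measure – percent IMP-1 inhibition derived from blank-referenced optical density · Controls – Enzyme-plus-DMSO low control, enzyme-free DMSO high control · Replication – singlicate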
VIM-2 inhibitor: inhibitors of Pseudomonas aeruginosa VIM-2 metallo-beta-lactamase. inhibition, % at 5.6 µM. 290,000 compounds, 0.89% hits. purified VIM-2, nitrocefin hydrolysis, epi-absorbance fluorescence;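 active = inhibition above the mean of all tested compounds plus 3 SD, cutoff set per screening run, cut at about 7.5% in these data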;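 also: red hydrolysis product quenches plate fluorescence so inhibitors raise well fluorescence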
PfM18AAP inh-2: PfM18AAP inhibition, confirmation | 2,400 compounds, 28% hits | AID 2170 | shares compounds with PfM18AAP inh-1 | inhibition, % at 7.35 µM | recombinant PfM18AAP, H-Glu-NHMec fluorogenic cleavage;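 active = mean inhibition over replicate wells above the hit cutoff set for the earlier primary screen, cut at about 29% in these data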
CTSL1 counter-2: counter-screen for PFM18AAP inhibitors: confirmation of human cathepsin L inhibitors; shares compounds with PfM18AAP inh-1; 2,400 tested, under 10 active; inhibition, % at 5.96 µM; purified cathepsin L1, Z-Leu-Arg-MCA fluorescence; AID 2178;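 active = average inhibition across replicates above the hit cutoff set in the earlier primary screen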
Target sequence (P07711 whole entry, looked up): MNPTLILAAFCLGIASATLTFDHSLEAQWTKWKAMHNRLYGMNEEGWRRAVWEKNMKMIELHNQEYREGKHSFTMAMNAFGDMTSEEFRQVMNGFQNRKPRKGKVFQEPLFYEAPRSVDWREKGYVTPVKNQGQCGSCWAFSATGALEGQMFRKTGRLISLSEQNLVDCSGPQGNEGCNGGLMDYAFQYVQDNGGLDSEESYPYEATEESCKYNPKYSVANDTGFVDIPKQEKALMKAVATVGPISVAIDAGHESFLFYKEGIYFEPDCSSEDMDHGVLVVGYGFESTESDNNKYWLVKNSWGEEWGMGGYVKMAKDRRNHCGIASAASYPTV
Hits are given with their value; n = inactive; x = not tested or not shown. Compounds with a hit are over-represented: about 2.7% of the library has one in this group of screens.

SMILES	CTSL1 counter-1	PfM18AAP inh-1	IMP-1 inh	VIM-2 inhibitor	PfM18AAP inh-2	CTSL1 counter-2
CCN(CC)S(=O)(=O)c1cccc(C(=O)N/N=C/c2ccc(O)c(O)c2O)c1	n	42	n	n	n	n
Cc1ccnc(NC(=O)C2CCCN(S(=O)(=O)c3ccc4[nH]c(=O)ccc4c3)C2)c1 (configuration not stated)	n	n	n	n	x	x
Cc1ccc(C2C(C(=O)O)c3ccccc3C(=O)N2C)c(C)c1 (configuration not stated)	n	n	n	n	x	x
Cc1ccc(NC(=O)Cn2sc3nc(C)cc(C)c3c2=O)c(Cl)c1	n	67.0	n	n	45.4	n
CC(=O)NC1=NN(C(C)=O)C(c2sccc2C)S1 (configuration not stated)	n	n	n	n	x	x
O=C1Nc2ccccc2C12OC1CCCCC1O2 (configuration not stated)	n	n	n	n	x	x
CC(OC(=O)c1ccc2c(c1)S(=O)(=O)c1ccccc1C2=O)C(N)=O (configuration not stated)	n	n	n	n	x	x
CCc1nnc(N/N=C/c2cc(C)c(C)cc2C)n1N	x	40	n	n	n	n
Cc1ccc(N(C(=O)c2snc(C(N)=O)c2N)C(C(=O)NC2CCCC2)c2ccco2)cc1 (configuration not stated)	x	n	n	n	x	x
COc1ccc(C(=O)OCC(=O)Nc2nnc(-c3ccccc3)o2)cc1	n	42.3	n	n	n	n
Cc1ccc(C(=O)NC(=S)NNS(=O)(=O)c2ccc(C)cc2)cc1	n	40	n	n	n	n
NS(=O)(=O)c1ccc(N/N=C/c2ccc(O)cc2O)c([N+](=O)[O-])c1	n	n	n	n	x	x
O=C(NNc1nc2cc3c(cc2s1)OCCO3)c1ccccc1	n	54	n	n	n	n
Cc1cccc(-c2nc(Nc3ccc(N4CCOCC4)cc3)c3ccccc3n2)c1	n	n	n	n	x	x
O=C(c1ccco1)N1CCN(C(=O)N2CCCCC2)CC1	n	89.6	n	n	n	n
COc1ccc(CC(=O)NCC(=O)N=Nc2c(O)[nH]c3ccccc23)cc1	n	n	n	n	x	x
O=C(Nn1cnnc1)c1cc(Br)ccc1Cl	n	60	n	n	55	n
NNc1ncnc2c1cnn2-c1ccccc1	n	36	n	n	n	n
O=C(N/N=C/c1ccc(OCc2ccc(F)cc2)cc1)c1ccccc1	n	n	n	n	x	x
CS(=O)(=O)N1CCN(c2ccc(NC(=O)c3ccccc3)cc2)CC1	n	n	n	n	x	x
NS(=O)(=O)c1ccc(NC(=O)Cn2ncc3c2-c2ccccc2OC3)cc1	n	n	n	n	x	x
COc1ccc(Cl)c(NCCC(=O)O)c1	n	n	n	n	x	x
COC(=O)CN(n1cnnc1)S(=O)(=O)c1ccccc1Cl	n	87.0	n	n	77.3	n
CN(/N=C\c1ccc(O)c(O)c1)c1nc(-c2ccccc2)cc(-c2ccccc2)n1	n	50.1	n	n	n	n
COc1cccc(CNC(=O)C(=O)N2CCC3(CC2)OCCN3S(=O)(=O)c2ccc(C)cc2)c1	n	x	x	x	x	x
SMILES	CTSL1 counter-1	PfM18AAP inh-1	IMP-1 inh	VIM-2 inhibitor	PfM18AAP inh-2	CTSL1 counter-2
CCOC(=O)c1c(C)c(C(=O)NCc2ccccn2)c(C)n1CC	n	n	n	n	x	x
COc1ccc(CNC(=O)c2[nH]c(C)c(C(C)=O)c2C)cc1	n	n	n	n	x	x
O=C(CCC(=O)N1CCN(c2ccc(O)cc2)CC1)c1ccc(Br)cc1	n	42	n	n	n	n
O=c1c2ccccc2sn1-c1ccc(S(=O)(=O)N2CCCC2)cc1	n	33	n	n	n	n
Cc1ccn2cc(-c3ccc(O)c(O)c3)nc2c1	n	72	n	n	51	n
Cc1ccc(-c2csc(NC(=O)C3=NN(c4ccccc4)C(=O)CC3)n2)cc1	n	n	n	n	x	x
CCN=C1NN=C(c2ccc(C)cc2)CS1	n	n	n	n	x	x
CC(C)(C)c1ccc(S(=O)(=O)O/N=C2/CCCCC2c2ccc([N+](=O)[O-])cc2[N+](=O)[O-])cc1 (configuration not stated)	n	38	n	n	n	n
O=C(O)C1OC(Oc2cc3oc(-c4ccccc4)cc(=O)c3c(O)c2O)C(O)C(O)C1O (configuration not stated)	n	44	n	n	n	n
Cc1ccc(-n2sc3ccccc3c2=O)cc1S(=O)(=O)N1CCCCC1	n	40	n	n	66	n
CN(C)S(=O)(=O)c1cccc(-n2sc3ccccc3c2=O)c1	n	43	n	n	43	n
